Assay results reported in ChEMBL document CHEMBL3351398, “Discovery of a Potent and Selective DGAT1 Inhibitor with a Piperidinyl-oxy-cyclohexanecarboxylic Acid Moiety” (ACS Med Chem Lett, 2014).

How the values were obtained:
Liver = assay: Drug level in liver of C57BL/6 mouse assessed as cis-4-((1-(5-(5-(trifluoromethyl)-1H-benzo[d]imidazol-2-yl)pyridin-2-yl)piperidin-4-yl)oxy)cyclohexanecarboxylic acid level at 10 mg/kg, po after 24 hrs; format: ADME, organism-based; parameters: dose 10 mg/kg, route oral; conditions: in vivo, read-out: Drug uptake
Outline: (§1)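 Tissue distribution in C57BL/6 mice. A single oral dose of 10 mg/kg was given as a solution in EtOH/PEG400/water (10:50:40). Parent and its cis isomer were both measured, in μM, in plasma, liver, small intestine, adipose fat and skin at 3 h and 24 h.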

[1] = Clearance in Beagle dog at 1 mg/kg, iv or 4 mg/kg, po; format: ADME, organism-based, Canis lupus familiaris; conditions: in vivo
Outline: (§2)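 Single-dose pharmacokinetics. Beagle dogs were dosed at 1 mg/kg iv as a solution in 30% captisol (pH 8) and at 4 mg/kg po in 0.5 methylcellulose.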

[2] = Drug level in skin of C57BL/6 mouse at 10 mg/kg, po after 24 hrs; format: ADME, organism-based, Zone of skin; parameters: dose 10 mg/kg, route oral; conditions: read-out: Drug uptake; outline: as §1
Salmonella typhimurium [3] = assay: Induction of mutagenicity in Salmonella typhimurium TA100 assessed as increase in number of revertants in presence of metabolic activation; format: toxicity, organism-based; conditions: salmonella enterica subsp. enterica serovar typhimurium
Outline: (§3)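 Microbial reverse-mutation (Ames) test in strains TA1535, TA98 and TA100, with and without metabolic activation. The concentration range was 30 to 5000 μg/plate. A positive call required a 2-fold or greater increase in revertants relative to the solvent control.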

[4] = Drug level in liver of C57BL/6 mouse at 10 mg/kg, po after 24 hrs; format: ADME, organism-based; parameters: dose 10 mg/kg, route oral; conditions: read-out: Drug uptake; outline: as §1
Canis familiaris = assay: AUC in Beagle dog assessed as cis-4-((1-(5-(5-(trifluoromethyl)-1H-benzo[d]imidazol-2-yl)pyridin-2-yl)piperidin-4-yl)oxy)cyclohexanecarboxylic acid at 4 mg/kg, po; format: ADME, organism-based, Canis lupus familiaris, Plasma; parameters: dose 4 mg/kg, route oral; conditions: in vivo; outline: as §2
[5] = Drug level in small intestine of C57BL/6 mouse at 10 mg/kg, po after 24 hrs; format: ADME, organism-based; parameters: dose 10 mg/kg, route oral; conditions: read-out: Drug uptake; outline: as §1
Salmonella typhimurium [6] = assay: Induction of mutagenicity in Salmonella typhimurium TA100 assessed as increase in number of revertants in absence of metabolic activation; format: toxicity, organism-based; conditions: salmonella enterica subsp. enterica serovar typhimurium; outline: as §3
[7] = AUC in Beagle dog at 4 mg/kg, po; format: ADME, organism-based, Canis lupus familiaris; parameters: dose 4 mg/kg, route oral; conditions: plasma; outline: as §2
Intestine = assay: Drug level in small intestine of C57BL/6 mouse assessed as cis-4-((1-(5-(5-(trifluoromethyl)-1H-benzo[d]imidazol-2-yl)pyridin-2-yl)piperidin-4-yl)oxy)cyclohexanecarboxylic acid level at 10 mg/kg, po after 3 hrs; format: ADME, organism-based; parameters: dose 10 mg/kg, route oral; conditions: in vivo, read-out: Drug uptake; outline: as §1
[8] = Drug level in skin of C57BL/6 mouse at 10 mg/kg, po after 3 hrs; format: ADME, organism-based, Zone of skin; parameters: dose 10 mg/kg, route oral; conditions: read-out: Drug uptake; outline: as §1
[9] = Volume of distribution at steady state in Sprague-Dawley rat at 1 mg/kg, iv or 2 mg/kg, po; format: ADME, organism-based; conditions: in vivo, read-out: Vdss
Outline: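 Sprague–Dawley rats were dosed as a solution in EtOH/PEG400/water (10:50:40), 1 mg/kg iv and 2 mg/kg po. Pharmacokinetic parameters were derived from these dosings.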

Zone of skin [10] = assay: Drug level in skin of C57BL/6 mouse assessed as cis-4-((1-(5-(5-(trifluoromethyl)-1H-benzo[d]imidazol-2-yl)pyridin-2-yl)piperidin-4-yl)oxy)cyclohexanecarboxylic acid level at 10 mg/kg, po after 24 hrs; format: ADME, organism-based; parameters: dose 10 mg/kg, route oral; conditions: in vivo, read-out: Drug uptake; outline: as §1
Zone of skin [11] = assay: Drug level in skin of C57BL/6 mouse assessed as cis-4-((1-(5-(5-(trifluoromethyl)-1H-benzo[d]imidazol-2-yl)pyridin-2-yl)piperidin-4-yl)oxy)cyclohexanecarboxylic acid level at 10 mg/kg, po after 3 hrs; format: ADME, organism-based; parameters: dose 10 mg/kg, route oral; conditions: in vivo, read-out: Drug uptake; outline: as §1
[12] = Oral bioavailability in Beagle dog at 4 mg/kg; format: ADME, organism-based, Canis lupus familiaris; conditions: in vivo; outline: as §2
[13] = Drug level in plasma of C57BL/6 mouse at 10 mg/kg, po after 3 hrs; format: ADME, organism-based; parameters: dose 10 mg/kg, route oral; outline: as §1
[14] = Plasma concentration in Sprague-Dawley rat at 3 mg/kg, po dosed 2 hrs before lipid challenge and measured at 4 hrs by lipid tolerance test; format: ADME, organism-based; parameters: dose 3 mg/kg, route oral
Outline: (§4)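 Rat lipid tolerance test at oral doses of 1 and 3 mpk. Reduction of lipid excursion was normalized to a reference DGAT1 inhibitor given at 10 mpk, set as 100%. Plasma drug levels were the parent and its cis isomer combined, measured 4 h after oral dosing.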

Rattus norvegicus = assay: Inhibition of plasma triglyceride accumulation in Sprague-Dawley rat at 3 mg/kg, po dosed 2 hrs before lipid challenge and measured at 18 hrs by lipid tolerance test; format: functional; outline: as §4
Salmonella typhimurium [15] = assay: Induction of mutagenicity in Salmonella typhimurium TA98 assessed as increase in number of revertants in absence of metabolic activation; format: toxicity, organism-based; conditions: salmonella enterica subsp. enterica serovar typhimurium; outline: as §3
[16] = Clearance in Sprague-Dawley rat at 1 mg/kg, iv or 2 mg/kg, po; format: ADME, organism-based; conditions: in vivo
[17] = target: T1, Sterol O-acyltransferase 1 (Homo sapiens, UniProt P35610); assay: Inhibition of human ACAT1
T1 sequence (P35610 whole entry): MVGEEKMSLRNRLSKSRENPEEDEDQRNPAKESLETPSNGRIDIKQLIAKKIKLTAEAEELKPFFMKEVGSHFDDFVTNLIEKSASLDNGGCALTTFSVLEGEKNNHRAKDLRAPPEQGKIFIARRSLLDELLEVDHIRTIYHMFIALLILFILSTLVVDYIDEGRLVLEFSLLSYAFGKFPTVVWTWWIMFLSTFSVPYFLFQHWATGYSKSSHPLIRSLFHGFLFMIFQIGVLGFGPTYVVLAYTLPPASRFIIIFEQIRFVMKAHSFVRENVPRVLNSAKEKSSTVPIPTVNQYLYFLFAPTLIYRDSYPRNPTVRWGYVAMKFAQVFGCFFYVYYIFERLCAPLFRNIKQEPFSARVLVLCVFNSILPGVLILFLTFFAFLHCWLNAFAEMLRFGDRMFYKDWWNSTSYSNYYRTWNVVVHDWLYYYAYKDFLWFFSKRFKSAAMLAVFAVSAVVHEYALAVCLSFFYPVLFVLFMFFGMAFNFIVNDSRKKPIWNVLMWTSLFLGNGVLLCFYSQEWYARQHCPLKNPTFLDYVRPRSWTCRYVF

[18] = Half life in Beagle dog at 1 mg/kg, iv or 4 mg/kg, po; format: ADME, organism-based, Canis lupus familiaris; conditions: in vivo; outline: as §2
[19] = Drug level in adipose fat of C57BL/6 mouse assessed as cis-4-((1-(5-(5-(trifluoromethyl)-1H-benzo[d]imidazol-2-yl)pyridin-2-yl)piperidin-4-yl)oxy)cyclohexanecarboxylic acid level at 10 mg/kg, po after 3 hrs; format: ADME, organism-based, Adipose tissue; parameters: dose 10 mg/kg, route oral; conditions: in vivo, read-out: Drug uptake; outline: as §1
Mus musculus = assay: Inhibition of plasma triglyceride accumulation in mouse at 10 mg/kg, po dosed 2 hrs before lipid challenge and measured at 18 hrs by lipid tolerance test; format: functional
Outline: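 Mouse lipid tolerance test measuring plasma triglyceride excursion. Dosing was 10 mpk oral, with triglyceride reduction read at 18 h.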

[20] = Unbound fraction in mouse plasma; format: ADME, cell-free
[21] = Drug level in liver of C57BL/6 mouse at 10 mg/kg, po after 3 hrs; format: ADME, organism-based; parameters: dose 10 mg/kg, route oral; conditions: read-out: Drug uptake; outline: as §1
[22] = AUC in Sprague-Dawley rat at 2 mg/kg, po; format: ADME, organism-based; parameters: dose 2 mg/kg, route oral; conditions: plasma
Salmonella typhimurium [23] = assay: Induction of mutagenicity in Salmonella typhimurium TA1535 assessed as increase in number of revertants in presence of metabolic activation; format: toxicity, organism-based; conditions: salmonella enterica subsp. enterica serovar typhimurium; outline: as §3
[24] = Drug level in plasma of C57BL/6 mouse at 10 mg/kg, po after 24 hrs; format: ADME, organism-based; parameters: dose 10 mg/kg, route oral; outline: as §1
[25] = Unbound fraction in human plasma; format: ADME, cell-free

SMILES: O=C(O)[C@H]1CC[C@H](OC2CCN(c3ccc(-c4nc5cc(C(F)(F)F)ccc5[nH]4)cn3)CC2)CC1
- concentration (Liver): 672 nM
- clearance [1]: 88.9 mL/min/kg
- concentration at 24 h [2]: 167 nM
- Activity (Salmonella typhimurium [3]): Non-toxic
- concentration at 24 h [4]: 4020 nM
- AUC (Canis familiaris): 0.11 µM·h
- concentration at 24 h [5]: 711 nM
- Activity (Salmonella typhimurium [6]): Non-toxic
- AUC [7]: 1.94 µM·h
- concentration (Intestine): 5030 nM
- concentration at 3 h [8]: 404 nM
- Vd [9]: 0.19 L/kg
- concentration (Zone of skin [10]): 18 nM
- concentration (Zone of skin [11]): 46 nM
- bioavailability [12]: 126%
- concentration at 3 h [13]: 324 nM
- concentration at 4 h [14]: 58 nM
- inhibition in vivo at 3 mg/kg (Rattus norvegicus): 80%
- Activity (Salmonella typhimurium [15]): Non-toxic
- clearance [16]: 5.82 mL/min/kg
- IC50 [17]: > 10 µM
- half-life [18]: 1.16 h
- concentration [19]: 21 nM
- inhibition in vivo at 10 mg/kg (Mus musculus): 89%
- fraction unbound [20]: 0.078
- concentration at 3 h [21]: 21600 nM
- AUC [22]: 1 µM·h
- Activity (Salmonella typhimurium [23]): Non-toxic
- concentration at 24 h [24]: < 10 nM
- fraction unbound [25]: 0.09
